Assay results reported in ChEMBL document CHEMBL1138503, “(Z)- and (E)-2-(1,2-dihydroxyethyl)methylenecyclopropane analogues of 2'-deoxyadenosine and 2'-deoxyguanosine. Synthesis of all stereoisomers, absolute configuration, and antiviral activity” (J Med Chem, 2009).
The source made the active and inactive calls. The rule behind the calls is not given here.

How the values were obtained:
[1] = test system: Human betaherpesvirus 5; test: Antiviral activity against Human cytomegalovirus Towne infected in human foreskin fibroblast cells by plaque reduction assay; assay type: functional, organism-based; details: Human betaherpesvirus 5, Towne
Procedure, shortened: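 HCMV Towne in human foreskin fibroblasts, plaque reduction assay; EC50 from plaque counts; cytotoxicity scored visually in uninfected HFF used for the plaque assays.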

[2] = test system: Human gammaherpesvirus 4; test: Antiviral activity against Epstein-Barr virus infected in human Akata cells by DNA hybridization assay; assay type: functional, organism-based; details: human gammaherpesvirus 4, Akata
Procedure, shortened: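 EBV DNA hybridization assay run in Akata cells; EC50 by DNA hybridization.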

[3] = biological target: T1, Adenosine deaminase (Bos taurus) (UniProt P56658); test: Activity of calf intestine adenosine deaminase assessed as deamination after 24 hrs; parameters: concentration or dose not given beside the values
T1 sequence (whole entry): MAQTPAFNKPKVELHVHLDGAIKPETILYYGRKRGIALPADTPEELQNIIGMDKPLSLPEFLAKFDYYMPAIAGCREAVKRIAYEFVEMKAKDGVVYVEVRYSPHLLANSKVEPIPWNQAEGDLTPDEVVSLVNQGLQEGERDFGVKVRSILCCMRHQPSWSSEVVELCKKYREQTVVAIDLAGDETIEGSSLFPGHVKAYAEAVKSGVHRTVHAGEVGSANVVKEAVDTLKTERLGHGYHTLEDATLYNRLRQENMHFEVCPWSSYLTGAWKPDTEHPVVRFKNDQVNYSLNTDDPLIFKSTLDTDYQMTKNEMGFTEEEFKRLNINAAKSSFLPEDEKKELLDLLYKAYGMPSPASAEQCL
Procedure, shortened: (§1)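 Substrate (2 µmol) stirred with calf intestine ADA (1.7 units) in 0.05 M Na2HPO4, pH 7.5, 0.6 mL total. Aliquots withdrawn, diluted with buffer, and UV spectra recorded. Deamination followed as the fall in absorbance at 260 nm, expressed as percent deaminated at 24 h and 48 h.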

[4] = test system: Hepatitis B virus; test: Antiviral activity against Hepatitis B virus; assay type: functional, organism-based
[5] = Cytotoxicity against human Akata cells; assay type: cell-based
[6] = biological target: T1, Adenosine deaminase (Bos taurus); test: Activity of calf intestine adenosine deaminase assessed as deamination after 48 hrs; parameters: concentration or dose not given beside the values; procedure, shortened: as §1
[7] = test system: Human betaherpesvirus 5; test: Antiviral activity against Human cytomegalovirus AD169 infected in human foreskin fibroblast cells assessed as inhibition of virus-induced cytopathic effect; assay type: functional, organism-based; details: Human betaherpesvirus 5, AD169, Fibroblast
Procedure, shortened: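 HCMV strain AD169 grown in human foreskin fibroblasts; cytopathic effect (CPE) inhibition assay gives EC50; cytotoxicity taken by neutral red uptake.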

[8] = test system: Hepatitis C virus; test: Antiviral activity against Hepatitis C virus; assay type: functional, organism-based; details: Hepacivirus hominis
[9] = test system: HFF; test: (§2) Cytotoxicity against HFF cells by neutral red uptake assay; assay type: cell-based; details: human, hff
Procedure, shortened: (§3)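 Uninfected HFF cells, run alongside the HCMV cytopathic effect inhibition assay. Cytotoxicity read by neutral red uptake.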

[10] = as §2; assay type: cell-based; details: human, HFF cells; procedure, shortened: as §3
[11] = test system: Human betaherpesvirus 5; test: Antiviral activity against cyclopropavir-resistant Human cytomegalovirus isolate 2696r with phosphotransferase UL97 mutation by plaque reduction assay; assay type: functional, organism-based; details: Human betaherpesvirus 5, isolate 2696r
Procedure, shortened: (§4)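 Plaque reduction in HFF cells with UL97-mutant HCMV raised from Towne: E8 (two point mutations in UL97, selected by growth in synadenol) and 2696r (truncated UL97, selected in cyclopropavir). Four drug concentrations tested in duplicate; EC50 from plaque counts.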

[12] = (§5) Cytotoxicity against HFF cells by plaque reduction assay; assay type: cell-based; details: human, HFF cells
Procedure, shortened: (§6)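 Cytotoxicity scored visually in uninfected HFF cells run alongside the HCMV plaque reduction assays.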

[13] = test system: Human betaherpesvirus 5; test: Antiviral activity against Human cytomegalovirus E8 with phosphotransferase UL97 two point mutation by plaque reduction assay; assay type: functional, organism-based; details: Human betaherpesvirus 5, E8; procedure, shortened: as §4
[14] = test system: HFF; test: as §5; assay type: cell-based; details: human, hff; procedure, shortened: as §6
[15] = test system: Murid betaherpesvirus 1; test: Antiviral activity against Murine cytomegalovirus infected in mouse embryonic fibroblast cells by plaque reduction assay; assay type: functional, organism-based; details: Murid betaherpesvirus 1, Fibroblast
Procedure, shortened: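 MCMV plaque reduction assay in mouse embryonic fibroblast (MEF) cells; EC50 from plaque counts.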

[16] = test system: Human alphaherpesvirus 2; test: Antiviral activity against HSV2 infected in human foreskin fibroblast cells; assay type: functional, organism-based
[17] = test system: MEF; test: Cytotoxicity against MEF cells; assay type: cell-based; details: mouse
[18] = test system: Human alphaherpesvirus 1; test: Antiviral activity against HSV1 infected in african green monkey BSC1 cells by ELISA; assay type: functional, organism-based; details: Human alphaherpesvirus 1, BSC-1
[19] = test system: Human alphaherpesvirus 1; test: Antiviral activity against HSV1 infected in human foreskin fibroblast cells; assay type: functional, organism-based
[20] = Cytotoxicity against african green monkey BSC1 cells; assay type: cell-based; details: chlorocebus aethiops, bsc-1
[21] = test system: Human alphaherpesvirus 3; test: Antiviral activity against Varicella zoster virus infected in human foreskin fibroblast cells; assay type: functional, organism-based; details: Human alphaherpesvirus 3, Fibroblast

Compound	EC50 [1]	EC50 [2]	Activity [3]	Activity [4]	CC50 ([5]; akata)	Activity [6]	EC50 [7]	Activity [8]	CC50 [9]	other results
Nc1ncnc2c1ncn2/C=C1/C[C@H]1[C@@H](O)CO	> 100 µM	52.6 µM	0%	inactive	61.5 µM	0%	> 60 µM	inactive	–	–
Nc1nc2c(ncn2/C=C2\C[C@H]2[C@@H](O)CO)c(=O)[nH]1	> 100 µM	40 µM	–	inactive	75 µM	–	> 60 µM	inactive	298 µM	–
Nc1ncnc2c1ncn2/C=C1/C[C@H]1[C@H](O)CO	> 100 µM	60 µM	0%	inactive	93.5 µM	0%	> 60 µM	inactive	206 µM	–
Nc1nc2c(ncn2/C=C2/C[C@@H]2[C@H](O)CO)c(=O)[nH]1	> 100 µM	43 µM	–	inactive	54 µM	–	> 300 µM	inactive	–	–
Nc1ncnc2c1ncn2/C=C1\C[C@H]1[C@H](O)CO	> 100 µM	9.8 µM	65%	inactive	72.7 µM	85%	> 60 µM	inactive	194 µM	–
Nc1ncnc2c1ncn2/C=C1\C[C@H]1[C@@H](O)CO	> 100 µM	17 µM	100%	inactive	73 µM	100%	> 60 µM	inactive	264 µM	–
Nc1nc2c(ncn2/C=C2/C[C@H]2[C@H](O)CO)c(=O)[nH]1	> 100 µM	> 20 µM	–	inactive	62.6 µM	–	> 300 µM	inactive	–	–
Nc1nc2c(ncn2/C=C2/CC2(CO)CO)c(=O)[nH]1 [FILOCICLOVIR]	0.46 µM	0.22 µM	–	inactive	–	–	0.49 µM	inactive	–	CC50 [10]: > 100 µM; EC50 [11]: 28 µM; CC50 [12]: > 100 µM; EC50 [13]: 8 µM
Nc1ncnc2c1ncn2/C=C1\C[C@@H]1[C@@H](O)CO	> 100 µM	50.4 µM	100%	inactive	50.6 µM	100%	> 300 µM	inactive	–	–
Nc1nc(O)c2ncn(COC(CO)CO)c2n1 [GANCICLOVIR]	–	–	–	–	–	–	–	–	–	CC50 [10]: > 100 µM; CC50 [12]: > 100 µM
Nc1nc2c(ncn2/C=C2\C[C@@H]2[C@H](O)CO)c(=O)[nH]1	> 100 µM	> 20 µM	–	inactive	67 µM	–	> 60 µM	inactive	> 300 µM	–
Nc1nc2c(ncn2/C=C2\C[C@@H]2[C@@H](O)CO)c(=O)[nH]1	> 100 µM	18 µM	–	inactive	61 µM	–	> 300 µM	inactive	–	–
Nc1nc2c(ncn2/C=C2/C[C@@H]2[C@@H](O)CO)c(=O)[nH]1	> 100 µM	> 20 µM	–	inactive	56 µM	–	> 300 µM	inactive	–	–
Nc1nc2c(ncn2COCCO)c(=O)[nH]1 [ACYCLOVIR]	–	3.3 µM	–	inactive	–	–	–	inactive	–	CC50 ([5]; Akata cells): > 100 µM
Nc1nc2c(ncn2/C=C2\C[C@H]2[C@H](O)CO)c(=O)[nH]1	> 100 µM	58.7 µM	–	inactive	86.6 µM	–	> 300 µM	inactive	–	CC50 [14]: > 300 µM
Nc1nc2c(ncn2COC(CO)CO)c(=O)[nH]1 [GANCICLOVIR]	1.2 µM	–	–	inactive	–	–	0.04 µM	inactive	–	EC50 [15]: 5.5 µM; EC50 [11]: 42 µM; EC50 [13]: 22 µM
Nc1ncnc2c1ncn2/C=C1\C[C@@H]1[C@H](O)CO	> 100 µM	> 20 µM	85%	inactive	57 µM	100%	> 60 µM	inactive	–	CC50 [14]: > 100 µM
Nc1nc2c(ncn2/C=C2/C[C@H]2[C@@H](O)CO)c(=O)[nH]1	6.8 µM	8 µM	–	inactive	78 µM	–	7.5 µM	inactive	299 µM	EC50 [15]: 11.3 µM; Activity [16]: inactive; Activity [17]: Not Active; EC50 [11]: > 100 µM; EC50 [18]: 50 µM; CC50 [14]: > 100 µM; Activity [19]: inactive; CC50 [20]: > 100 µM; EC50 [13]: 72 µM; EC50 [21]: 47 µM
Nc1ncnc2c1ncn2/C=C1/C[C@@H]1[C@@H](O)CO	> 100 µM	43 µM	65%	inactive	55 µM	80%	> 60 µM	inactive	> 300 µM	–
Nc1ncnc2c1ncn2/C=C1/C[C@@H]1[C@H](O)CO	> 100 µM	> 20 µM	45%	inactive	50.5 µM	80%	300 µM	inactive	–	–
